Test results taken from ChEMBL document CHEMBL1127576, “Inhibition of human immunodeficiency virus type 1 replication by phosphonoformate- and phosphonoacetate-2',3'-dideoxy-3'-thiacytidine conjugates” (J Med Chem, 1994).

What was measured:
[1] = Therapeutic index was measured as concentration required to cause 50% death of uninfected MT-4- cells to IC50 concentration required to inhibit syncytia formation by 50% in HIV-1 infected MT-4 cells; format: cell-based, MT4; details: human, uninfected MT-4 cells and HIV-1 infected MT-4 cells; read-out: TI
In short: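 Ratio of ID50 to IC50. ID50: uninfected MT-4 cells (2 × 10⁵), three replicate cultures, with graded analogue concentrations; viability by trypan blue exclusion 6 days after drug addition; ID50 is the concentration killing 50% of cells. IC50: 50% inhibition of syncytia in HIV-1-infected MT-4 cells (1 h infection, 37 °C), scored microscopically at day 5.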

MT4 [2] = experiment: (§1) Concentration required to inhibit syntica formation by 50% in HIV-1 infected MT-4 cells; format: functional, cell-based; details: Homo sapiens
In short: (§2)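 MT-4 cells (3 × 10⁵) infected with diluted HIV-1 for 1 h at 37 °C, washed three times, then cultured with inhibitor. Syncytia were counted by inverted light microscopy 5 days post-infection. IC50 was the concentration giving 50% inhibition of syncytia formation without cell toxicity.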

MT4 [3] = experiment: as §1; format: ADME, cell-based; details: Homo sapiens; in short: as §2

Row | Compound | selectivity ratio [1] | IC50 (MT4 [2]) | IC50 (MT4 [3])
1 | CCOP(=O)(CC(=O)OCC1OC(n2ccc(N)nc2=O)CS1)OCC (stereo unspecified) | 50 | 10000 nM | –
2 | CCOP(=O)(OCC)C(=O)OCC1OC(n2ccc(NC(C)=O)nc2=O)CS1 (stereo unspecified) | 350 | 300 nM | –
3 | Nc1ccn(C2CSC(COC(=O)CP(=O)(O)O)O2)c(=O)n1 (stereo unspecified) | 300 | 1000 nM | –
4 | Nc1ccn([C@@H]2CS[C@H](CO)O2)c(=O)n1 [LAMIVUDINE] | 1000 | 100 nM | –
5 | O=C(CP(=O)(O)O)Nc1ccn(C2CSC(CO)O2)c(=O)n1 (stereo unspecified) | 10 | – | 100000 nM
6 | Nc1ccn(C2CSC(COP(=O)(O)C(=O)O)O2)c(=O)n1 (stereo unspecified) | 10 | 100000 nM | –
7 | CCOP(=O)(CC(=O)Nc1ccn(C2CSC(CO)O2)c(=O)n1)OCC (stereo unspecified) | 100 | 5000 nM | –
8 | CC(=O)Nc1ccn(C2CSC(COC(=O)P(=O)(O)O)O2)c(=O)n1 (stereo unspecified) | 500 | 200 nM | –
